Bioassay records from PubChem.
A selection: hits, their analogues and other compounds. The true share with any hit is near 2.7%.
MC4R barr agon: human MC4R agonism via beta-arrestin; P32245; U2OS MC4R beta-arrestin complementation, luminescence; percent of melanotan II response, DMSO zero; activation, % at 8.9 µM; 360,000 tested, 0.98% active; AID 540308;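 active means activation above a per-plate cutoff, the mean activation of sample wells on that plate plus 3 SD, cut at about 8% in these data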
MC4R antagonist: human MC4R antagonism in cAMP assay; P32245; MC4R-expressing cells, MTII-stimulated cAMP, LANCE TR-FRET; inhibition, % at 6.5 µM; 360,000 tested, 0.48% active;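 active means inhibition above its plate's cutoff, the mean of tested wells on that plate plus 3 SD, cut at about 29% in these data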;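 further: 0% = Melanotan II alone and 100% = Melanotan II plus saturating MCL0020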
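material = U2OS cells stably expressing human melanocortin 4 receptor (MC4R) | also added = Melanotan II challenge | dosing = single nominal compound dose of 6.5 µM | detection = TR-FRET with Eu-cAMP and labeled anti-cAMP, 671 nm | replication = singlicate | timing = compound 30 min, challenge 1 h, detection 1 h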
Rev-erbA mod: modulates human Rev-erb alpha binding to DNA. 370,000 tested, 0.79% active. activity, % at 10 µM. AID 1259318. Rev-erbα–FITC-DNA binding, fluorescence polarization, 90 min;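 active means activity above about 14%, limit read from the data; passing the limit was not always enough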;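 further: 0% = DMSO wells with 35 nM protein and 100% = DMSO wells with 750 nM protein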
Target sequence (P20393 whole entry, looked up): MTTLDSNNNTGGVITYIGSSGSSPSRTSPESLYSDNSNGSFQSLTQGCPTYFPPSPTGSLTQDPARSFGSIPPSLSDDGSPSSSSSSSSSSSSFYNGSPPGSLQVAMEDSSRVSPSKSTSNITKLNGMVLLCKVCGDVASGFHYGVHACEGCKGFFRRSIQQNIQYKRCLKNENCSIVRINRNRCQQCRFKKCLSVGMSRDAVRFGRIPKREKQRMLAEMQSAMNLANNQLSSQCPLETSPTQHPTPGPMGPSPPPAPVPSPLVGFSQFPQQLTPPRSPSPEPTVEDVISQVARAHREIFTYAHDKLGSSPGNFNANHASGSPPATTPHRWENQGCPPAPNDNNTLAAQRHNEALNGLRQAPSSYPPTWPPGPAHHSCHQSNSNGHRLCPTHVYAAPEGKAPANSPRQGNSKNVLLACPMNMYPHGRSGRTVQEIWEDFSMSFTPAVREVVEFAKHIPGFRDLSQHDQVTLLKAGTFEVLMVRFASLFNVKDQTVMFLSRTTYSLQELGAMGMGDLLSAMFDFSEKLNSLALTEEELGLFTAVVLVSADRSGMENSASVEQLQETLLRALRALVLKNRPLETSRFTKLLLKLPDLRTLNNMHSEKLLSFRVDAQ
PG9 binder: small molecules binding HIV-1 gp120 antibody PG9; TR-FRET gp120-PG9 antibody binding; inhibition, % at 6.7 µM; 360,000 tested, 0.43% active; AID 624416; in the data active means inhibition above about 8.5%
NR2E3 ag-1: agonists of human NR2E3 nuclear receptor; Q9Y5X4; CHO-S Gal4-NCOR/VP16-NR2E3 two-hybrid, luciferase; inhibition of corepressor binding, % at 3.98 µM; 360,000 tested, 0.35% active;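 active means inhibition above the mean of all tested compounds plus 3 SD, cut at about 70% in these data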;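 further: 0% = DMSO with NR2E3 transfected cells and 100% = cells lacking NR2E3 construct; higher means lower luciferase signal from less NR2E3 corepressor binding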
NR2E3 ag-2: NR2E3 (human) agonism. GST-NR2E3/biotin-RetCOR TR-FRET, 1536-well. inhibition of corepressor binding, % at 4.78 µM. 320,000 tested, 0.12% active. AID 2300;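 active means percent inhibition above the cutoff of mean plus 3 SD of all tested compounds, set per screening campaign, cut at about 20% in these data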;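 further: 0% = DMSO wells and 100% = biotin wells as full block of FRET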
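Test system – NR2E3–RetCOR corepressor complex · Quantity – NR2E3 fusion 1.35 nM · Buffer or medium – Tris pH 7.5 · Incubation – Compound–protein incubation for 5 h at 4 °C · Technique – TR-FRET, Eu(K)-anti-GST donor, streptavidin-D2 acceptor, ex 340, em 617/671 nm · Evaluation – percent inhibition of 671/617 nm emission ratio versus biotin and DMSO controls · Plate – 1536-well format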
U2OS cAMP counter: nonselective cAMP signaling inhibitor, MC4R antagonist counter-screen. shares compounds with MC4R antagonist. parental U2OS, forskolin cAMP, LANCE TR-FRET. 1,600 tested, 26% active. inhibition, % at 6.5 µM;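 active means mean inhibition over triplicates above the low-control well mean plus 3 SD, set per campaign, cut at about 13% in these data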;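 further: signal is single emission at 671 nm which falls as cellular cAMP rises; 0% = forskolin-stimulated wells and 100% = buffer without forskolin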
MC4R antag conf: human MC4R cAMP antagonism confirmation; MC4R-expressing cells, MTII-stimulated cAMP, TR-FRET; inhibition, % at 6.5 µM; 1,600 tested, 27% active; shares compounds with MC4R antagonist; in the data active means inhibition above about 29%;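 further: 0% = agonist stimulated wells alone and 100% = agonist stimulated wells plus saturating reference antagonist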
NR2E3 ag conf: confirmation of human NR2E3 agonists; CHO-S mammalian two-hybrid NR2E3-NCOR, luciferase luminescence; inhibition, % at 3.98 µM; 2,300 tested, 51% active; shares compounds with NR2E3 ag-1;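 active means average inhibition above a cutoff equal to the mean inhibition of all tested compounds plus one SD, cut at about 70% in these data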;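 further: 0% = DMSO in NR2E3 cells and 100% = DMSO in cells lacking NR2E3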
VP16 counter: GAL4-VP16 reporter inhibition in NR2E3 agonist counterscreen. shares compounds with NR2E3 ag-1. CHO-S GAL4-VP16 luciferase reporter, luminescence. inhibition, % at 3.98 µM. 2,300 tested, 29% active;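 active means mean inhibition above a cutoff equal to the average over all tested compounds plus one standard deviation, cut at about 70% in these data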;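 further: luciferase from a UAS reporter driven by GAL4-VP16 transactivation; 0% = DMSO with VP16-transfected cells and 100% = DMSO with cells lacking VP16; higher means less reporter light so more repression of VP16 activity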
PG9 bind confirm: confirmation of small molecules binding HIV-1 gp120 antibody PG9; TR-FRET PG9 antibody binding, biochemical; inhibition, % at 6.7 µM; 1,500 tested, 90% active; shares compounds with PG9 binder; in the data active means inhibition above about 9%
PGV04 Ab binding: counter-screen for PG9 binders: binding control antibody PGV04 | TR-FRET PGV04 antibody-gp120 binding, biochemical | shares compounds with PG9 binder | inhibition, % at 6.7 µM | 1,500 tested, 95% active; in the data active means inhibition above about 9.5%
PG9 bind DR: small molecules binding HIV-1 gp120 antibody PG9; shares compounds with PG9 binder; TR-FRET PG9 antibody-gp120 binding inhibition; IC50, µM; 95 tested, under 10 active; AID 651848; in the data active means IC50 below about 10 µM
PGV04 binding DR: binds control antibody PGV04 in PG9 counter-screen; shares compounds with PG9 binder; TR-FRET binding to control antibody PGV04; IC50, µM; 95 tested, 20% active; AID 651937
PG126 binding DR: PG126 binding, dose response counter-screen; shares compounds with PG9 binder; TR-FRET binding to antibody PG126, counterscreen; IC50, µM; 95 tested, 20% active; AID 651939
The depositor's hits bear a star; i = inactive; x = no result given; ! = a repeat was not active. Unless noted, no stated cut-off is given here; in the data, active means IC50 below about 9 µM; inactive means the rest.

SMILES | MC4R barr agon | MC4R antagonist | Rev-erbA mod | PG9 binder | NR2E3 ag-1 | NR2E3 ag-2 | U2OS cAMP counter | MC4R antag conf | PG9 bind confirm | PGV04 Ab binding | others
COc1cccc(N(C(=O)CNC(=O)c2ccco2)C(C(=O)NC2CCCC2)c2cccnc2)c1 (centres undefined) | 1.3 | 6.4 | -1.1 | -2.3 | -5.4 | 1.7 | x | x | x | x
COc1ccccc1NC(=S)N1CCC(NC(=O)NC23CC4CC(CC(C4)C2)C3)CC1 | -0.1 | 34.3* | -2.7 | 0.1 | 2.1 | 0.4 | 0.0 | -11.7 | x | x
COc1ccccc1Cn1c(=S)[nH]c2ccc(F)cc2c1=O | -1.8 | 65.2* | 7.5 | 32.4* | -31.4 | 5.5 | 50.1* | 100.3* | 18.4* | 17.1* | PG9 bind DR=i;PGV04 binding DR=i;PG126 binding DR=i
C=CCn1c(C)cc(C2=NNC(=NCc3ccccc3)SC2)c1C | -1.4 | -11.5 | -3.0 | 0.7 | -38.1 | -4.2 | x | x | x | x
Nc1nc(Cl)nc(N(c2ccccc2)c2ccccc2)n1 | 4.8 | 4.6 | 2.5 | 0.3 | 7.3 | 4.2 | x | x | x | x
CN(C)CCCN1C(=O)C(O)=C(C(=O)c2cc3ccccc3o2)C1c1ccccn1 (centres undefined) | -0.8 | 33.0* | 2.7 | 26.4* | -2.7 | x | 8.6 | 26.1 | 40.0* | 51.0*
O=C1COc2ccc(C(=O)COC(=O)c3ncc(Cl)c(Cl)c3Cl)cc2N1 | 4.7 | 29.4* | 1.1 | 10.7* | 22.1 | -0.9 | 1.9 | 1.2 | 17.5* | 27.4*
COc1ccc(-n2c(CN3CCC(C)CC3)nc3ccc([N+](=O)[O-])cc3c2=O)c(OC)c1 | -0.1 | 33.7* | -4.7 | 0.5 | -16.3 | -0.7 | 0.3 | -9.4 | x | x
COc1ccc(-c2csc(NC(=O)c3ccccc3C(=O)O)n2)cc1 | -1.6 | 3.2 | 1.1 | 0.6 | -5.1 | 2.3 | x | x | x | x
Cc1ccc(C(=O)NNC2=Nc3cccc4cccc2c34)cc1 | -0.7 | 1.8 | 2.2 | -11.2 | -23.5 | -6.8 | x | x | x | x
Cc1ccc(Cl)cc1N1CCN(C(=O)COc2ccc(S(=O)(=O)NC(C)C)cc2)CC1 | 2.6 | 10.6 | 5.0 | -0.7 | 55.8 | 2.7 | x | x | x | x | NR2E3 ag conf=63.9;VP16 counter=41.9
COc1ccc(NC(=O)CN(C)C(=O)CCc2ccccc2)cc1 | -0.8 | -1.0 | -1.6 | -1.7 | 5.4 | -1.3 | x | x | x | x
Cc1cc(NC(=O)CSc2nc(-c3ccccc3)c(C#N)c(=O)[nH]2)no1 | 1.9 | 34.5* | 3.0 | 17.8* | 12.1 | 8.4 | 26.3* | 50.0* | 28.2* | 34.8*
Cc1ccc2[nH]c3c(=S)nc[nH]c3c2c1 | -2.2 | 48.2* | -3.5 | 72.4* | -26.9 | -1.9 | 12.6 | 11.1 | 44.4* | 20.7* | PG9 bind DR=>67.1;PGV04 binding DR=i;PG126 binding DR=i
Cc1cc(NC(=O)Cn2nnc(-c3ccccc3N)n2)no1 | -0.9 | -4.0 | -3.9 | -0.8 | -12.0 | -2.9 | x | x | x | x
C=CCn1c(=S)[nH]c2scc(-c3cccs3)c2c1=O | -1.6 | 51.1* | 4.9 | 9.3* | -35.4 | x | 17.0* | 27.8 | 9.8* | 10.3*
CCN(CC)C(=O)CSc1nc(-c2cccs2)cc(-c2cccs2)c1C#N | -1.9 | 5.8 | 7.1 | 1.1 | -10.7 | 5.0 | x | x | x | x
O=C(CNC(=O)c1ccccc1)Nc1cccc(C(F)(F)F)c1 | 0.0 | 8.1 | 8.9 | 2.6 | -16.2 | 0.3 | x | x | x | x
COc1ccc(CCC(=O)NNC(=O)c2ccc(OC)cc2)cc1 | 0.4 | 4.1 | 3.4 | -0.1 | -10.8 | -2.9 | x | x | x | x
Cc1ccc2nc(C)cc(SCC(=O)N/N=C/c3ccco3)c2c1 | 0.2 | -3.9 | -0.6 | -0.8 | -13.4 | 2.7 | x | x | x | x
CN(CCC#N)C(=O)COC(=O)c1ccccc1C(=O)c1ccc(Cl)c([N+](=O)[O-])c1 | -4.3 | 33.5* | 0.7 | -1.0 | -2.4 | 2.6 | 23.6* | 4.7 | x | x
O=C(COC(=O)CCc1ccc(S(=O)(=O)N2CCOCC2)cc1)Nc1ccccc1OC(F)F | 0.3 | 14.5 | 6.4 | 0.6 | -16.8 | x | x | x | x | x
CC(C)C[C@H](N)c1nnc(S(=O)(=O)Cc2ccc(F)cc2)o1 | -4.0 | 43.3* | x | x | -5.0 | -1.0 | 22.8* | 35.9* | x | x
O=C(NCCCN1CCOCC1)c1cnccn1 | -1.1 | 2.6 | -2.4 | -1.9 | -1.4 | 0.1 | x | x | x | x
S=c1[nH]nc(-c2ccccn2)n1/N=C/c1ccc(-c2ccccc2Br)o1 | -1.4 | 94.4* | -1.7 | 15.2* | 8.1 | x | 58.2* | 125.7* | 7.7 | 25.1*
COc1ccc(OC)c2c1C(=O)C(Cl)=C(Cl)C2=O | -2.3 | 32.0* | -0.9 | 0.4 | 102.3* | -15.7 | 72.7* | 48.7* | x | x | NR2E3 ag conf=99.3*;VP16 counter=68.2
CC(Sc1ccc2ccccc2n1)C(=O)O (centres undefined) | 3.4 | 58.0* | 0.8 | 50.2* | -14.4 | x | 42.2* | 76.7* | 52.5* | 58.8*
Cc1ccc(Nc2nc(N/N=C/c3c[nH]c4ccccc34)nc(N3CCOCC3)n2)cc1 | 2.8 | 31.1* | 2.8 | -2.1 | 52.4 | -0.4 | 4.6 | 19.1 | x | x | NR2E3 ag conf=51.3;VP16 counter=19.8
Cc1ccc(-c2cc(C(=O)O)c3cc(Br)ccc3n2)s1 | -0.3 | 36.3* | 1.1 | 23.5* | -55.5 | x | 16.3* | 30.9*! | 28.4* | 42.9*
